Screening results deposited in PubChem by Johns Hopkins Ion Channel Center.
An excerpt weighted towards active compounds, which were near 3.5% of everything screened.
RGS4 inh = inhibitors of human RGS4; P49798; HEK293 M3R/RGS4 inducible, Fluo-4 calcium flux; active compounds read high; triggered by carbachol at its EC20; B-score at 10 µM; 310,000 compounds, 0.45% hits; AID 463165;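 active = B-score, a plate-corrected calcium signal, over three deviations above library mean, with baseline fluorescence within five deviations of library mean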;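 note: RGS4 expression induced by doxycycline in cells with stable M3 receptor; B-score is computed from the integrated fluorescence ratio over baseline after carbachol; higher B-score means a larger calcium signal and so more RGS4 inhibition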
Target sequence (P49798 whole entry, looked up): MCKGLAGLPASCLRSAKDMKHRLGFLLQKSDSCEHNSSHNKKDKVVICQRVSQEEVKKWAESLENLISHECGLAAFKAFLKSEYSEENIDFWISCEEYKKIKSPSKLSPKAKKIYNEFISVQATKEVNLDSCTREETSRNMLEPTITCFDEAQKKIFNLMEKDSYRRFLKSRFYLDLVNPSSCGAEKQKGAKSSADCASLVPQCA
MrgX1 ag = human MrgX1 receptor agonism, primary screen; Q96LB2; MrgX1-HEK293 cells, Fluo-4 calcium fluorescence, agonist mode; active compounds read high; B-score at 10 µM; 310,000 compounds, 0.44% hits; AID 588627;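 active = calcium response B-score plate-corrected fluorescence ratio at least 3 library SD, with starting fluorescence B-score inside 5 SD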
Target sequence (Q96LB2 whole entry, looked up): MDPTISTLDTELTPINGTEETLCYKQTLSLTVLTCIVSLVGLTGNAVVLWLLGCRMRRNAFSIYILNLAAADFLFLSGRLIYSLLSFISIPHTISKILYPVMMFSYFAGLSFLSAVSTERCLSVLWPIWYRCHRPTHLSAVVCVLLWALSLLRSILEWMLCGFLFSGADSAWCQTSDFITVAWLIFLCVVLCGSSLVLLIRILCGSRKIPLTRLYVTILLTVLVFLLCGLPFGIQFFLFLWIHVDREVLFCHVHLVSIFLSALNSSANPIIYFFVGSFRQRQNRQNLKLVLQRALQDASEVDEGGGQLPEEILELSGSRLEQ
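Assay system: MrgX1-expressing HEK293 cells / Amount: fifteen thousand cells per well / Doses: test compound in the initial addition of three / Timing: cells plated overnight, dye loaded 0.5 h 37 °C, 0.5 h room temperature / Technique: kinetic calcium dye fluorescence, Fluo-4 NW / Control set: positive and negative controls per plate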
RGS4 pot = potentiators or activators of RGS4; HEK293 M3R/inducible RGS4, carbachol calcium flux Fluo4; active compounds read low; 310,000 compounds, 0.92% hits; B-score at 10 µM;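 active = B-score of the integrated calcium signal more than 4 SD below the library mean, with starting fluorescence not abnormally high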;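 note: negative B-score means reduced calcium response which marks RGS4 activation or potentiation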
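test system = M3R-expressing HEK293 line, RGS4 induced by doxycycline | probe or stimulus = carbachol at ECmax as muscarinic agonist stimulus | timing = dye loading 30 min 37 °C, buffer rest 30 min RT | signal = calcium dye Fluo4 fluorescence | evaluation = B score from integrated fluorescence ratio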
MrgX1 antag = antagonists of human MrgX1 receptor | Q96LB2 | B-score at 10 µM | 310,000 compounds, 1.3% hits | AID 588676 | MRGX1-HEK293 calcium flux, Fluo-4, BAM8-22 antagonism; active compounds read low;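 active = calcium-response B-score plate-corrected more than 3 library SD below zero, starting fluorescence within 5 deviations, no agonist response on first addition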;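 note: peak minus trough fluorescence over baseline after final BAM8-22 challenge near maximal dose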
MrgX1 allo act = allosterically activates human MrgX1 receptor signaling; Q96LB2; MrgX1-HEK293, Fluo-4 calcium flux, FDSS; active compounds read high; AID 588675; B-score at 10 µM; 310,000 compounds, 0.63% hits;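 active = plate-corrected calcium response at least 3 library SD above typical, normal starting fluorescence, not activating the receptor alone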;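 note: compound read alongside a low EC10 to EC30 dose of BAM8-22 agonist; peak minus trough fluorescence over baseline measured at the second addition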
MrgX1 antag conf = human MrgX1 receptor antagonism, re-confirmation screen; 2,300 compounds, 19% hits; MrgX1-HEK293, BAM8-22 calcium flux, Fluo-4; active compounds read low; shares compounds with MrgX1 antag; remaining BAM8-22 calcium response % of control (active compounds read low), % at 10 µM;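 active = remaining agonist calcium response no higher than 100% minus 3 SD of agonist-only control wells, with starting fluorescence near control levels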;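 note: agonist BAM8-22 given at a near maximal EC90 to ECmax level; peak minus minimum fluorescence divided by baseline after agonist addition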
HEK293 Ca flux = MrgX1 antagonist counter-screen hit in parental HEK293 cells; shares compounds with MrgX1 antag; Fluo-4 calcium fluorescence, FDSS; fluorescence ratio F(max-min)/F0 at 10 µM; 4,000 compounds, 2% hits; AID 624111;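 active = duplicate-averaged calcium fluorescence ratio at least three times the standard deviation of buffer wells, a nonspecific response in parental cells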
HEK293 Ca counter = MrgX1 allosteric activator counter-screen hit in parental HEK293 cells; shares compounds with MrgX1 antag; parental HEK293 calcium flux, Fluo-4 fluorescence ratio; active compounds read high; fluorescence ratio F(max-min)/F0 at 10 µM; 4,000 compounds, 0.4% hits; AID 624114;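 active = calcium fluorescence ratio, averaged over duplicates, at least 3 SD of the buffer-well ratio, meaning a nonspecific response in receptor-free cells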;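 note: untransfected parental HEK293 lacking MrgX1 used as counterscreen for MrgX1 allosteric activators; fluorescence change taken during the second addition on a kinetic imager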
HEK293 Ca cntr2 = activity in parental HEK293 cells lacking MrgX1 receptor. AID 624115. 4,000 compounds, 8.7% hits. Fluo-4 calcium fluorescence (FDSS); active compounds read high. shares compounds with MrgX1 antag. fluorescence ratio F(max-min)/F0 at 10 µM;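 active = calcium fluorescence ratio at least three times the spread of buffer wells, meaning a non-specific response in parental cells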
* hit, by the source's call.

What do the screens show for `Cc1c(C(=O)N(C)C)c2cc(Cl)ccc2n1O`?
RGS4 inh: inactive; MrgX1 ag: inactive; RGS4 pot: inactive; MrgX1 antag: -5*; MrgX1 allo act: inactive; MrgX1 antag conf: inactive; HEK293 Ca flux: inactive; HEK293 Ca counter: inactive; HEK293 Ca cntr2: inactive

Results for CC(=O)NC1C(=O)N(CCN2CCOCC2)c2ccc(Cl)cc21 (stereo not drawn) ?
RGS4 inh: inactive; MrgX1 ag: inactive; RGS4 pot: inactive; MrgX1 antag: -8.7*; MrgX1 allo act: inactive; MrgX1 antag conf: inactive; HEK293 Ca flux: inactive; HEK293 Ca counter: inactive; HEK293 Ca cntr2: inactive

How did CCOC(=O)c1cnc2c(cnn2C)c1NCCC(O)C(F)(F)F (stereo not drawn) do in these assays?
RGS4 inh: inactive; MrgX1 ag: inactive; RGS4 pot: inactive; MrgX1 antag: -4.8*; MrgX1 allo act: inactive; MrgX1 antag conf: inactive; HEK293 Ca flux: inactive; HEK293 Ca counter: inactive; HEK293 Ca cntr2: inactive

What do the screens show for `CCOC(=O)N1CCN(C(=O)CSc2ccc3nnc(-c4cccnc4)n3n2)CC1`?
RGS4 inh: inactive; MrgX1 ag: inactive; RGS4 pot: inactive; MrgX1 antag: inactive; MrgX1 allo act: inactive

How did CC1(C)CC(=O)C(C=Nc2cc(C(=O)c3ccccc3)ccc2N)=C(O)C1 do in these assays?
RGS4 inh: inactive; MrgX1 ag: inactive; RGS4 pot: inactive; MrgX1 antag: -6.8*; MrgX1 allo act: inactive; MrgX1 antag conf: 73%*; HEK293 Ca flux: inactive; HEK293 Ca counter: inactive; HEK293 Ca cntr2: inactive

Results for CC(=O)Nc1ccc(NC(=O)c2ccc(CN3CCc4ccccc4C3)cc2)cc1 ?
RGS4 inh: inactive; MrgX1 ag: inactive; RGS4 pot: inactive; MrgX1 antag: inactive; MrgX1 allo act: inactive

What do the screens show for `CCN1CCN(CCCNC(=O)c2ccc(CS(=O)c3ccc(Br)cc3)o2)CC1` (stereo not drawn)?
RGS4 inh: inactive; MrgX1 ag: inactive; RGS4 pot: inactive; MrgX1 antag: inactive; MrgX1 allo act: inactive

Results for Fc1ccc(COc2ccccc2C(=S)N2CCCC2)cc1 ?
RGS4 inh: inactive; MrgX1 ag: inactive; RGS4 pot: inactive; MrgX1 antag: -5.4*; MrgX1 allo act: inactive; MrgX1 antag conf: inactive; HEK293 Ca flux: inactive; HEK293 Ca counter: inactive; HEK293 Ca cntr2: inactive

Results for Cc1csc2nc(SCC(=O)N3CCN(c4ccccc4)CC3)[nH]c(=O)c12 ?
RGS4 inh: inactive; MrgX1 ag: inactive; RGS4 pot: inactive; MrgX1 antag: inactive; MrgX1 allo act: inactive

Results for Cc1ccc(CCNC(=O)CCS(=O)(=O)c2ccc(Br)cc2)cc1 ?
RGS4 inh: inactive; MrgX1 ag: inactive; RGS4 pot: inactive; MrgX1 antag: -8.1*; MrgX1 allo act: inactive; MrgX1 antag conf: inactive; HEK293 Ca flux: inactive; HEK293 Ca counter: inactive; HEK293 Ca cntr2: inactive

How did CCN(CC(=O)NC(=O)Nc1ccccc1F)Cc1ccccc1 do in these assays?
RGS4 inh: inactive; MrgX1 ag: inactive; RGS4 pot: inactive; MrgX1 antag: inactive; MrgX1 allo act: inactive

Results for Cc1ccc(CNc2oc(-c3cccs3)nc2C#N)cc1 ?
RGS4 inh: inactive; MrgX1 ag: inactive; RGS4 pot: inactive; MrgX1 antag: -5.4*; MrgX1 allo act: inactive; MrgX1 antag conf: inactive; HEK293 Ca flux: inactive; HEK293 Ca counter: inactive; HEK293 Ca cntr2: inactive

How did CCN(CC(=O)Nc1c(F)cccc1F)C(=O)CCNS(=O)(=O)c1ccccc1C(F)(F)F do in these assays?
RGS4 inh: inactive; MrgX1 ag: inactive; RGS4 pot: inactive; MrgX1 antag: inactive; MrgX1 allo act: inactive

What do the screens show for `N#C/C(C(=O)NCc1ccccc1)=C1/SC(Cc2ccc(Cl)cc2)C(=O)N1c1ccccc1` (stereo not drawn)?
RGS4 inh: inactive; MrgX1 ag: inactive; RGS4 pot: inactive; MrgX1 antag: inactive; MrgX1 allo act: inactive

Results for Cc1ccc(S(=O)(=O)NCc2ccccc2)cc1C(=O)NCc1ccccn1 ?
RGS4 inh: inactive; MrgX1 ag: inactive; RGS4 pot: inactive; MrgX1 antag: inactive; MrgX1 allo act: inactive

How did CCOC(=O)c1ccccc1NC(=O)COC(=O)CSC(C)C(=O)Nc1cc(C)on1 (stereo not drawn) do in these assays?
RGS4 inh: inactive; MrgX1 ag: inactive; RGS4 pot: inactive; MrgX1 antag: inactive; MrgX1 allo act: inactive
